Results published in ChEMBL document CHEMBL1142511, “[(18)F]-labeled isoindol-1-one and isoindol-1,3-dione derivatives as potential PET imaging agents for detection of beta-amyloid fibrils” (Bioorg Med Chem Lett, 2008).

Assay: Displacement of [125I]TZDM from amyloid beta 1 to 42 aggregates
Outline: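 Competitive binding against aggregated Aβ1–42 with [125I]TZDM as radioligand. Non-specific binding defined with 2 µM thioflavin T. Incubated 3 h at room temperature. Bound and free radioactivity separated by vacuum filtration through GF/B filters, followed by two washes with 10% EtOH at room temperature. IC50 converted to Ki by the Cheng–Prusoff equation.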
In the case of `CNc1ccc(N2C(=O)c3ccc(OCCCF)cc3C2=O)cc1`, the Ki is reported as 0.78 nM. `CNc1ccc(N2Cc3cc(OCCF)ccc3C2=O)cc1` gave a Ki of 0.91 nM. Compound `CN(C)c1ccc(N2Cc3cc(OCCCF)ccc3C2=O)cc1` has a Ki of 0.71 nM. `Nc1ccc(N2Cc3cc(OCCCF)ccc3C2=O)cc1` gave a Ki of 0.4 nM. With `CNc1ccc(N2C(=O)c3ccc(OCCF)cc3C2=O)cc1` the Ki was 0.6 nM. Work on `CN(C)c1ccc(N2Cc3cc(OCCF)ccc3C2=O)cc1` yielded a Ki of 0.3 nM. `Nc1ccc(N2C(=O)c3ccc(OCCCF)cc3C2=O)cc1` showed a Ki of 0.74 nM. `CNc1ccc(N2Cc3cc(OCCCF)ccc3C2=O)cc1` showed a Ki of 0.51 nM. Work on `CNc1ccc(-c2nc3ccc(O)cc3s2)cc1` [PITTSBURGH COMPOUND B UNLABELLED] yielded a Ki of 0.77 nM. Work on `CN(C)c1ccc(N2C(=O)c3ccc(OCCF)cc3C2=O)cc1` yielded a Ki of 0.69 nM. Work on `Nc1ccc(N2C(=O)c3ccc(OCCF)cc3C2=O)cc1` yielded a Ki of 0.59 nM. With `CN(C)c1ccc(N2C(=O)c3ccc(OCCCF)cc3C2=O)cc1` the Ki was 0.85 nM. Compound `Nc1ccc(N2Cc3cc(OCCF)ccc3C2=O)cc1` has a Ki of 0.61 nM.
